Test results published in ChEMBL document CHEMBL1147115 (2007).
Converted amounts (≈) assume the structure as drawn.

Legend:
[1] = test system: Klebsiella pneumoniae; assay: Antimicrobial activity against ESBL producing Klebsiella pneumoniae 265 isolate; type: functional
[2] = test system: Klebsiella pneumoniae; assay: Antimicrobial activity against ESBL producing Klebsiella pneumoniae 268 isolate; type: functional
[3] = test system: Klebsiella pneumoniae; assay: Antimicrobial activity against ESBL producing Klebsiella pneumoniae 270 isolate; type: functional
[4] = test system: Klebsiella pneumoniae; assay: Antimicrobial activity against ESBL producing Klebsiella pneumoniae 260 isolate; type: functional
[5] = test system: Klebsiella pneumoniae; assay: Antimicrobial activity against ESBL producing Klebsiella pneumoniae 264 isolate; type: functional
[6] = test system: Escherichia coli; assay: Antimicrobial activity against ESBL producing Escherichia coli 311 isolate; type: functional
[7] = test system: Klebsiella pneumoniae; assay: Antimicrobial activity against ESBL producing Klebsiella pneumoniae 255 isolate; type: functional
[8] = test system: Klebsiella pneumoniae; assay: Antimicrobial activity against ESBL producing Klebsiella pneumoniae 254 isolate; type: functional
[9] = test system: Klebsiella pneumoniae; assay: Antimicrobial activity against ESBL producing Klebsiella pneumoniae 259 isolate; type: functional
[10] = test system: Klebsiella pneumoniae; assay: Antimicrobial activity against ESBL producing Klebsiella pneumoniae 263 isolate; type: functional
[11] = test system: Klebsiella pneumoniae; assay: Antimicrobial activity against ESBL producing Klebsiella pneumoniae 266 isolate; type: functional
[12] = test system: Klebsiella pneumoniae; assay: Antimicrobial activity against ESBL producing Klebsiella pneumoniae 257 isolate; type: functional
[13] = test system: Klebsiella pneumoniae; assay: Antimicrobial activity against ESBL producing Klebsiella pneumoniae 258 isolate; type: functional
[14] = test system: Klebsiella pneumoniae; assay: Antimicrobial activity against ESBL producing Klebsiella pneumoniae 262 isolate; type: functional
[15] = test system: Klebsiella pneumoniae; assay: Antimicrobial activity against ESBL producing Klebsiella pneumoniae 261 isolate; type: functional
[16] = test system: Escherichia coli; assay: Antimicrobial activity against Escherichia coli ATCC 25922 isolate infected thigh infection model ICR mouse; type: functional, Thigh muscle
Summary of the method: (§1)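 Female ICR mice (~25 g) were made neutropenic with cyclophosphamide ip (150 and 100 mg/kg, days −4 and −1) and renally impaired with uranyl nitrate 5 mg/kg ip (day −3). Each thigh got 0.1 ml of 10^5 CFU/ml (or 10^7 for high inoculum) im 2 h pre-therapy. Human-simulated regimens were given sc, three mice per group, for 24 h. Efficacy was the log10 CFU/thigh change versus 0-h controls.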

[17] = test system: Escherichia coli; assay: Antimicrobial activity against Escherichia coli 120 isolate infected thigh infection model ICR mouse; type: functional, Thigh muscle; summary of the method: as §1
[18] = test system: Escherichia coli; assay: Antimicrobial activity against ESBL producing Escherichia coli 320 isolate infected thigh infection model ICR mouse; type: functional, Thigh muscle; summary of the method: as §1
[19] = test system: Escherichia coli; assay: Antimicrobial activity against ESBL producing Escherichia coli 321 isolate infected thigh infection model ICR mouse; type: functional, Thigh muscle; summary of the method: as §1
[20] = test system: Escherichia coli; assay: Antimicrobial activity against ESBL producing Escherichia coli 322 isolate infected thigh infection model ICR mouse; type: functional, Thigh muscle; summary of the method: as §1
[21] = test system: Escherichia coli; assay: Antimicrobial activity against ESBL producing Escherichia coli 310 isolate infected thigh infection model ICR mouse; type: functional, Thigh muscle; summary of the method: as §1
[22] = test system: Escherichia coli; assay: Antimicrobial activity against ESBL producing Escherichia coli 312 isolate infected thigh infection model ICR mouse; type: functional, Thigh muscle; summary of the method: as §1
[23] = test system: Escherichia coli; assay: Antimicrobial activity against ESBL producing Escherichia coli 318 isolate infected thigh infection model ICR mouse; type: functional, Thigh muscle; summary of the method: as §1
[24] = test system: Escherichia coli; assay: Antimicrobial activity against ESBL producing Escherichia coli 243 isolate infected thigh infection model ICR mouse; type: functional, Thigh muscle; summary of the method: as §1
[25] = test system: Escherichia coli; assay: Antimicrobial activity against ESBL producing Escherichia coli 285 isolate infected thigh infection model ICR mouse; type: functional, Thigh muscle; summary of the method: as §1
[26] = test system: Klebsiella pneumoniae; assay: Antimicrobial activity against ESBL producing Klebsiella pneumoniae 225 isolate infected thigh infection model ICR mouse; type: functional, Thigh muscle; summary of the method: as §1
[27] = test system: Klebsiella pneumoniae; assay: Antimicrobial activity against ESBL producing Klebsiella pneumoniae 60 isolate infected thigh infection model ICR mouse; type: functional, Thigh muscle; summary of the method: as §1
[28] = test system: Escherichia coli; assay: Antimicrobial activity against ESBL producing Escherichia coli 315 isolate infected thigh infection model ICR mouse; type: functional, Thigh muscle; summary of the method: as §1
[29] = test system: Escherichia coli; assay: Antimicrobial activity against ESBL producing Escherichia coli 130 isolate infected thigh infection model ICR mouse; type: functional, Thigh muscle; summary of the method: as §1
[30] = test system: Klebsiella pneumoniae; assay: Antimicrobial activity against ESBL producing Klebsiella pneumoniae 265 isolate infected thigh infection model ICR mouse; type: functional, Thigh muscle; summary of the method: as §1
[31] = test system: Escherichia coli; assay: Antimicrobial activity against ESBL producing Escherichia coli 133 isolate infected thigh infection model ICR mouse; type: functional, Thigh muscle; summary of the method: as §1
[32] = test system: Klebsiella pneumoniae; assay: Antimicrobial activity against ESBL producing Klebsiella pneumoniae 101 isolate infected thigh infection model ICR mouse; type: functional, Thigh muscle; summary of the method: as §1
[33] = test system: Klebsiella pneumoniae; assay: Antimicrobial activity against ESBL producing Klebsiella pneumoniae 230 isolate infected thigh infection model ICR mouse; type: functional, Thigh muscle; summary of the method: as §1
[34] = test system: Klebsiella pneumoniae; assay: Antimicrobial activity against ESBL producing Klebsiella pneumoniae 268 isolate infected thigh infection model ICR mouse; type: functional, Thigh muscle; summary of the method: as §1
[35] = test system: Klebsiella pneumoniae; assay: Antimicrobial activity against ESBL producing Klebsiella pneumoniae 270 isolate infected thigh infection model ICR mouse; type: functional, Thigh muscle; summary of the method: as §1
[36] = test system: Klebsiella pneumoniae; assay: Antimicrobial activity against ESBL producing Klebsiella pneumoniae 260 isolate infected thigh infection model ICR mouse; type: functional, Thigh muscle; summary of the method: as §1
[37] = test system: Klebsiella pneumoniae; assay: Antimicrobial activity against ESBL producing Klebsiella pneumoniae 264 isolate infected thigh infection model ICR mouse; type: functional, Thigh muscle; summary of the method: as §1
[38] = test system: Escherichia coli; assay: Antimicrobial activity against ESBL producing Escherichia coli 311 isolate infected thigh infection model ICR mouse; type: functional, Thigh muscle; summary of the method: as §1
[39] = test system: Klebsiella pneumoniae; assay: Antimicrobial activity against ESBL producing Klebsiella pneumoniae 255 isolate infected thigh infection model ICR mouse; type: functional, Thigh muscle; summary of the method: as §1
[40] = test system: Klebsiella pneumoniae; assay: Antimicrobial activity against ESBL producing Klebsiella pneumoniae 254 isolate infected thigh infection model ICR mouse; type: functional, Thigh muscle; summary of the method: as §1
[41] = test system: Klebsiella pneumoniae; assay: Antimicrobial activity against ESBL producing Klebsiella pneumoniae 259 isolate infected thigh infection model ICR mouse; type: functional, Thigh muscle; summary of the method: as §1
[42] = test system: Klebsiella pneumoniae; assay: Antimicrobial activity against ESBL producing Klebsiella pneumoniae 263 isolate infected thigh infection model ICR mouse; type: functional, Thigh muscle; summary of the method: as §1
[43] = test system: Klebsiella pneumoniae; assay: Antimicrobial activity against ESBL producing Klebsiella pneumoniae 266 isolate infected thigh infection model ICR mouse; type: functional, Thigh muscle; summary of the method: as §1
[44] = test system: Klebsiella pneumoniae; assay: Antimicrobial activity against ESBL producing Klebsiella pneumoniae 257 isolate infected thigh infection model ICR mouse; type: functional, Thigh muscle; summary of the method: as §1
[45] = test system: Klebsiella pneumoniae; assay: Antimicrobial activity against ESBL producing Klebsiella pneumoniae 258 isolate infected thigh infection model ICR mouse; type: functional, Thigh muscle; summary of the method: as §1
[46] = test system: Klebsiella pneumoniae; assay: Antimicrobial activity against ESBL producing Klebsiella pneumoniae 262 isolate infected thigh infection model ICR mouse; type: functional, Thigh muscle; summary of the method: as §1
[47] = test system: Klebsiella pneumoniae; assay: Antimicrobial activity against ESBL producing Klebsiella pneumoniae 256 isolate infected thigh infection model ICR mouse; type: functional, Thigh muscle; summary of the method: as §1
[48] = test system: Klebsiella pneumoniae; assay: Antimicrobial activity against ESBL producing Klebsiella pneumoniae 261 isolate infected thigh infection model ICR mouse; type: functional, Thigh muscle; summary of the method: as §1
[49] = test system: Klebsiella pneumoniae; assay: Bacteriostasis activity against ESBL producing Klebsiella pneumoniae 262 isolate at 8 ug/ml; type: functional
[50] = test system: Klebsiella pneumoniae; assay: Antimicrobial activity against ESBL producing Klebsiella pneumoniae 230 isolate; type: functional
[51] = test system: Escherichia coli; assay: Antimicrobial activity against ESBL producing Escherichia coli 130 isolate; type: functional
[52] = test system: Escherichia coli; assay: Antimicrobial activity against Escherichia coli ATCC 25922 isolate; type: functional
[53] = test system: Escherichia coli; assay: Antimicrobial activity against Escherichia coli 120 isolate; type: functional
[54] = test system: Escherichia coli; assay: Antimicrobial activity against ESBL producing Escherichia coli 320 isolate; type: functional
[55] = test system: Escherichia coli; assay: Antimicrobial activity against ESBL producing Escherichia coli 321 isolate; type: functional
[56] = test system: Escherichia coli; assay: Antimicrobial activity against ESBL producing Escherichia coli 322 isolate; type: functional
[57] = test system: Escherichia coli; assay: Antimicrobial activity against ESBL producing Escherichia coli 310 isolate; type: functional
[58] = test system: Escherichia coli; assay: Antimicrobial activity against ESBL producing Escherichia coli 312 isolate; type: functional
[59] = test system: Escherichia coli; assay: Antimicrobial activity against ESBL producing Escherichia coli 118 isolate; type: functional
[60] = test system: Escherichia coli; assay: Antimicrobial activity against ESBL producing Escherichia coli 243 isolate; type: functional
[61] = test system: Escherichia coli; assay: Antimicrobial activity against ESBL producing Escherichia coli 285 isolate; type: functional
[62] = test system: Klebsiella pneumoniae; assay: Antimicrobial activity against ESBL producing Klebsiella pneumoniae 225 isolate; type: functional
[63] = test system: Klebsiella pneumoniae; assay: Antimicrobial activity against ESBL producing Klebsiella pneumoniae 60 isolate; type: functional
[64] = test system: Escherichia coli; assay: Antimicrobial activity against ESBL producing Escherichia coli 315 isolate; type: functional
[65] = test system: Escherichia coli; assay: Antimicrobial activity against ESBL producing Escherichia coli 133 isolate; type: functional
[66] = test system: Klebsiella pneumoniae; assay: Antimicrobial activity against ESBL producing Klebsiella pneumoniae 101 isolate; type: functional

C[C@@H](O)[C@H]1C(=O)N2C(C(=O)O)=C(S[C@@H]3CN[C@H](C(=O)N(C)C)C3)[C@H](C)[C@H]12 [MEROPENEM]
MIC [1]: 0.125 µg/mL (≈ 0.326 µM)
MIC [2]: 0.125 µg/mL (≈ 0.326 µM)
MIC [3]: 0.25 µg/mL (≈ 0.652 µM)
MIC [4]: 0.5 µg/mL (≈ 1.3 µM)
MIC [5]: 0.5 µg/mL (≈ 1.3 µM)
MIC [6]: 0.75 µg/mL (≈ 1.96 µM)
MIC [7]: 1 µg/mL (≈ 2.61 µM)
MIC [8]: 2 µg/mL (≈ 5.22 µM)
MIC [9]: 2 µg/mL (≈ 5.22 µM)
MIC [10]: 2 µg/mL (≈ 5.22 µM)
MIC [11]: 2 µg/mL (≈ 5.22 µM)
MIC [12]: 4 µg/mL (≈ 10.4 µM)
MIC [13]: 4 µg/mL (≈ 10.4 µM)
MIC [14]: 8 µg/mL (≈ 20.9 µM)
MIC [15]: 32 µg/mL (≈ 83.4 µM)
fT>MIC [16]: 93%
fT>MIC [17]: 93%
fT>MIC [18]: 93%
fT>MIC [19]: 93%
fT>MIC [20]: 93%
fT>MIC [21]: 90%
fT>MIC [22]: 90%
fT>MIC [23]: 90%
fT>MIC [24]: 90%
fT>MIC [25]: 90%
fT>MIC [26]: 90%
fT>MIC [27]: 88%
fT>MIC [28]: 85%
fT>MIC [29]: 85%
fT>MIC [30]: 85%
fT>MIC [31]: 85%
fT>MIC [32]: 85%
fT>MIC [33]: 85%
fT>MIC [34]: 85%
fT>MIC [35]: 80%
fT>MIC [36]: 75%
fT>MIC [37]: 75%
fT>MIC [38]: 70%
fT>MIC [39]: 65%
fT>MIC [40]: 58%
fT>MIC [41]: 58%
fT>MIC [42]: 58%
fT>MIC [43]: 58%
fT>MIC [44]: 45%
fT>MIC [45]: 45%
fT>MIC [46]: 30%
fT>MIC [47]: 18%
fT>MIC [48]: 5%
MIC [49]: 8 µg/mL (≈ 20.9 µM)
MIC [50]: 0.094 µg/mL (≈ 0.245 µM)
MIC [51]: 0.125 µg/mL (≈ 0.326 µM)
MIC [52]: 0.03 µg/mL (≈ 0.0782 µM)
MIC [53]: 0.03 µg/mL (≈ 0.0782 µM)
MIC [54]: 0.03 µg/mL (≈ 0.0782 µM)
MIC [55]: 0.032 µg/mL (≈ 0.0834 µM)
MIC [56]: 0.032 µg/mL (≈ 0.0834 µM)
MIC [57]: 0.047 µg/mL (≈ 0.123 µM)
MIC [58]: 0.047 µg/mL (≈ 0.123 µM)
MIC [59]: 0.047 µg/mL (≈ 0.123 µM)
MIC [60]: 0.047 µg/mL (≈ 0.123 µM)
MIC [61]: 0.047 µg/mL (≈ 0.123 µM)
MIC [62]: 0.047 µg/mL (≈ 0.123 µM)
MIC [63]: 0.064 µg/mL (≈ 0.167 µM)
MIC [64]: 0.094 µg/mL (≈ 0.245 µM)
MIC [65]: 0.094 µg/mL (≈ 0.245 µM)
MIC [66]: 0.094 µg/mL (≈ 0.245 µM)
